Source: ChEMBL document CHEMBL3045256, “Design, synthesis, structure, and acaricidal/insecticidal activity of novel spirocyclic tetronic acid derivatives containing an oxalyl moiety” (2011)

Tests used:
Format in all cases: functional
Tetranychus cinnabarinus [1] = assay: Acaricidal activity against eggs of Tetranychus cinnabarinus (carmine spider mite) in sieva bean leaves assessed as mortality at 5 mg/kg at 25 +/-1 degC treated for 3 secs measured after 4 days; conditions: 96 h
Tetranychus cinnabarinus [2] = assay: Acaricidal activity against larvae of Tetranychus cinnabarinus (carmine spider mite) in sieva bean leaves assessed as mortality at 10 mg/kg at 25 +/-1 degC treated for 3 secs measured after 4 days; conditions: 96 h
Tetranychus cinnabarinus [3] = assay: Acaricidal activity against eggs of Tetranychus cinnabarinus (carmine spider mite) in sieva bean leaves assessed as mortality at 2.5 mg/kg at 25 +/-1 degC treated for 3 secs measured after 4 days; conditions: 96 h
Mythimna separata [4] = assay: Stomach toxicity against fourth-instar larval stage of Mythimna separata (Oriental armyworm) in compound-pretreated corn leaves assessed as mortality at 600 mg/kg at 25 +/-1 degC after 4 days
Method in brief: (§1)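 Foliar application to oriental armyworm. Single corn leaves were laid on moistened filter paper in Petri dishes. Bioassays were run at 25 ± 1 °C.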

Helicoverpa armigera = assay: Stomach toxicity against third-instar larval stage of Helicoverpa armigerain compound-pretreated corn leaves assessed as mortality at 600 mg/kg at 25 +/-1 degC after 4 days by leaf-dip method
Method in brief: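 Leaf-dip assay on cotton bollworm. Corn leaves were dipped in test solution and air-dried. The treated pieces were placed individually into 24-hole boxes. Run at 25 ± 1 °C.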

Tetranychus cinnabarinus [5] = assay: Acaricidal activity against larvae of Tetranychus cinnabarinus (carmine spider mite) in sieva bean leaves assessed as mortality at 5 mg/kg at 25 +/-1 degC treated for 3 secs measured after 4 days; conditions: 96 h
Ostrinia nubilalis = assay: Stomach toxicity against third-instar larval stage of Ostrinia nubilalis (European corn borer) in corn leaves assessed as mortality at 600 mg/kg at 25 +/-1 degC treated for 3-5 secs before larval infestation after 4 days by leaf-dip method; conditions: 96 h
Method in brief: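 Corn leaf disks (about 5 cm) were dipped for 3–5 s and air-dried. Each disk was placed in a 7 cm glass vessel with 10 third-instar corn borer larvae. Percentage mortality was scored 4 days after treatment. Controls were acetone-treated leaves. Run at 25 ± 1 °C.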

Plutella xylostella = assay: Stomach toxicity against third-instar larval stage of Plutella xylostella (diamondback moth) in cabbage leaves assessed as mortality at 200 mg/kg at 25 +/-1 degC treated for 3 secs before larval infestation after 4 days by leaf-dip method; conditions: 96 h
Method in brief: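 Cabbage leaf disks (6 cm × 2 cm) were dipped in test solution for 3 s and air-dried. Each disk was placed in a glass tube and given seven third-instar diamondback moth larvae. Percentage mortality was scored after 4 days. Controls were water and dimethylformamide. Each treatment was done three times at 25 ± 1 °C.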

Tetranychus cinnabarinus [6] = assay: Acaricidal activity against eggs of Tetranychus cinnabarinus (carmine spider mite) in sieva bean leaves assessed as mortality at 0.25 mg/kg at 25 +/-1 degC treated for 3 secs measured after 4 days; conditions: 96 h
Tetranychus cinnabarinus [7] = assay: Acaricidal activity against eggs of Tetranychus cinnabarinus (carmine spider mite) in sieva bean leaves assessed as mortality at 1 mg/kg at 25 +/-1 degC treated for 3 secs measured after 4 days; conditions: 96 h
Tetranychus cinnabarinus [8] = assay: Acaricidal activity against eggs of Tetranychus cinnabarinus (carmine spider mite) in sieva bean leaves assessed as mortality at 0.5 mg/kg at 25 +/-1 degC treated for 3 secs measured after 4 days; conditions: 96 h
Tetranychus cinnabarinus [9] = assay: Acaricidal activity against larvae of Tetranychus cinnabarinus (carmine spider mite) in sieva bean leaves assessed as mortality at 2.5 mg/kg at 25 +/-1 degC treated for 3 secs measured after 4 days; conditions: 96 h
Tetranychus cinnabarinus [10] = assay: Acaricidal activity against larvae of Tetranychus cinnabarinus (carmine spider mite) in sieva bean leaves assessed as mortality at 1 mg/kg at 25 +/-1 degC treated for 3 secs measured after 4 days; conditions: 96 h
Tetranychus cinnabarinus [11] = assay: Acaricidal activity against larvae of Tetranychus cinnabarinus (carmine spider mite) in sieva bean leaves assessed as mortality at 0.5 mg/kg at 25 +/-1 degC treated for 3 secs measured after 4 days; conditions: 96 h
Tetranychus cinnabarinus [12] = assay: Toxicity ratio of spiromesifen LC50 to compound LC50 for eggs of Tetranychus cinnabarinus (carmine spider mite) treated for 3 secs measured after 4 days
Tetranychus cinnabarinus [13] = assay: Acaricidal activity against eggs of Tetranychus cinnabarinus (carmine spider mite) in sieva bean leaves assessed as mortality at 0.05 mg/kg at 25 +/-1 degC treated for 3 secs measured after 4 days; conditions: 96 h
Tetranychus cinnabarinus [14] = assay: Acaricidal activity against eggs of Tetranychus cinnabarinus (carmine spider mite) in sieva bean leaves assessed as mortality at 25 +/-1 degC treated for 3 secs measured after 4 days
Mythimna separata [15] = assay: Stomach toxicity against fourth-instar larval stage of Mythimna separata (Oriental armyworm) in compound-pretreated corn leaves assessed as mortality at 100 mg/kg at 25 +/-1 degC after 4 days; method in brief: as §1
Tetranychus cinnabarinus [16] = assay: Acaricidal activity against eggs of Tetranychus cinnabarinus (carmine spider mite) in sieva bean leaves assessed as mortality at 0.1 mg/kg at 25 +/-1 degC treated for 3 secs measured after 4 days; conditions: 96 h
Mythimna separata [17] = assay: Stomach toxicity against fourth-instar larval stage of Mythimna separata (Oriental armyworm) in compound-pretreated corn leaves assessed as mortality at 50 mg/kg at 25 +/-1 degC after 4 days; method in brief: as §1

Structure (SMILES)	mortality at 5 mg/kg (Tetranychus cinnabarinus [1]) [%]	mortality at 10 mg/kg (Tetranychus cinnabarinus [2]) [%]	mortality at 2.5 mg/kg (Tetranychus cinnabarinus [3]) [%]	mortality at 600 mg/kg (Mythimna separata [4]) [%]	mortality at 600 mg/kg (Helicoverpa armigera) [%]	mortality at 5 mg/kg (Tetranychus cinnabarinus [5]) [%]	mortality at 600 mg/kg (Ostrinia nubilalis) [%]	mortality at 200 mg/kg (Plutella xylostella) [%]	mortality at 0.25 mg/kg (Tetranychus cinnabarinus [6]) [%]	mortality at 1 mg/kg (Tetranychus cinnabarinus [7]) [%]	mortality at 0.5 mg/kg (Tetranychus cinnabarinus [8]) [%]	mortality at 2.5 mg/kg (Tetranychus cinnabarinus [9]) [%]	mortality at 1 mg/kg (Tetranychus cinnabarinus [10]) [%]	mortality at 0.5 mg/kg (Tetranychus cinnabarinus [11]) [%]	RatioLC50 (Tetranychus cinnabarinus [12])	mortality at 0.05 mg/kg (Tetranychus cinnabarinus [13]) [%]	LC50 (Tetranychus cinnabarinus [14]) [mg/kg]	mortality at 100 mg/kg (Mythimna separata [15]) [%]	mortality at 0.1 mg/kg (Tetranychus cinnabarinus [16]) [%]	mortality at 50 mg/kg (Mythimna separata [17]) [%]
Cc1cc(C)c(C2=C(OC(=O)C(=O)N3CCCC3)C3(CCCC3)OC2=O)c(C)c1	70	40	30	40	30	0	30													
Cc1cc(C)c(C2=C(OC(=O)C(=O)N(C)c3ccccc3)C3(CCCC3)OC2=O)c(C)c1	100	80	100	80	50	70	30	70	50	100	100	40	0							
CCN(C(=O)C(=O)OC1=C(c2c(C)cc(C)cc2C)C(=O)OC12CCCC2)c1ccccc1	100	100	100	40	40	100	40		30	90	50	90	80	60						
CCN(C(=O)C(=O)OC1=C(c2c(C)cc(C)cc2C)C(=O)OC12CCCC2)c1ccc(C)cc1C	100	100	90	30	20	100	20			70	30	90	60	20						
CCN(C(=O)C(=O)OC1=C(c2c(C)cc(C)cc2C)C(=O)OC12CCCC2)c1ccc(Br)cc1	100	100	100	80	30	100	40		40	90	60	100	90	50						
CCN(C(=O)C(=O)OC1=C(c2c(C)cc(C)cc2C)C(=O)OC12CCCC2)c1ccc(C(F)(F)F)cc1	100	100	90	50	10	100	30		60	90	80	80	50	40						
CCOC(=O)C(=O)OC1=C(c2c(C)cc(C)cc2C)C(=O)OC12CCCC2	20	50		80	10	0	20	70												
Cc1cc(C)c(C2=C(OC(=O)CC(C)(C)C)C3(CCCC3)OC2=O)c(C)c1 [SPIROMESIFEN]	100	100	100		50	100	60	70	60	90	90	100	90	90	1	0	0.1567	100	20	60
